Experimental data reported in PMC11900868 (Science Advances, 2025).

Test system: CCl4-induced liver fibrosis mice
Test: Res treatment of CCl4-induced liver fibrosis, histology and immunohistochemistry
Format: in vivo, male Balb/c mice
Details: CCl4 10 weeks then discontinued; 10 mg/kg intraperitoneal twice a week
In short: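 Fibrosis induced in male Balb/c mice by intraperitoneal 20% CCl4 in olive oil twice weekly: 0.1 ml week 1, 0.15 ml week 2, 0.2 ml thereafter. After 10 weeks, CCl4 stopped and resveratrol given intraperitoneally at 10 mg/kg twice weekly for 1 or 3 weeks. Liver sections stained with H&E and Sirius red, plus α-SMA and FAP immunostaining. Percent positive area quantified; mean ± SD, ANOVA.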

Oc1ccc(/C=C/c2cc(O)cc(O)c2)cc1 [Res, resveratrol]
fibrotic tissue, HSCs activation and FAP expression after 1 week of treatment: significant reduction in fibrotic tissue, HSCs activation, and FAP expression levels
fibrotic tissue, HSCs activation and FAP expression after 3 weeks of treatment: all parameters approached normal levels
